These results are taken from ChEMBL document CHEMBL5104210, “Discovery of antipsychotic loxapine derivatives against intracellular multidrug-resistant bacteria” (RSC Med Chem, 2022).

Series [1] in a line: Selectivity ratio of CC50 for cytotoxicity against mouse RAW264.7 cells to EC50 for antibacterial activity against intracellular multidrug-resistant Salmonella typhimurium ATCC14028 infected in mouse RAW264.7 cells. The format is toxicity, cell-based. To be noted: read-out: Ratio CC50/EC50. An outline of the steps: (§1)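 RAW264.7 cells were seeded for 20 h, then infected for 1 h at MOI 50 with RFP-expressing bacteria (2 h subculture, OD600 0.6 ≈ 1×10^8 CFU/mL). Gentamicin 100 mg/L was given for 1 h, then compound plus 20 mg/L gentamicin for 24 h. Cells were stained with CellTracker Green, fixed, and stained with DAPI. Whole-well high-content imaging gave intracellular RFP intensity for EC50 and DAPI nuclei counts for CC50.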

Series [2] is described as follows: Cytotoxicity against mouse RAW264.7 cells assessed as reduction in number of cells by DAPI staining based high-content image analysis. It counts as toxicity, cell-based. A digest of the protocol: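 RAW264.7 seeded 20 h, infected 1 h with RFP-expressing S. Typhimurium (MOI 50), 100 mg/L gentamicin 1 h, then compound with 20 mg/L gentamicin 24 h. Cells stained with CellTracker Green, fixed in 3.7% formaldehyde, DAPI 0.2 mg/L. Whole-well high-content imaging at 10×; viable cells counted as DAPI-stained nuclei; CC50 calculated.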

A further series has as its system Salmonella typhimurium. The series is described as follows: Antibacterial activity against intracellular multidrug-resistant Salmonella typhimurium ATCC14028 infected in mouse RAW264.7 cells assessed as reduction in intracellular bacterial survival level by RFP staining based high-content image analysis. It counts as functional, organism-based, Salmonella enterica subsp. enterica serovar Typhimurium. To be noted: Salmonella enterica, ATCC14028, RAW264.7. A digest of the protocol:
as §1

The target of series [3] is D(2) dopamine receptor (Homo sapiens) (UniProt P14416). The experiment in a line: Inhibition of isotope-labelled spiperone binding to recombinant dopamine D2 receptor (unknown origin). A digest of the protocol:
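Human recombinant D2L receptor expressed in CHO cells (20 μg) incubated with increasing compound concentrations and 0.16 nM [3H]spiperone in Tris-HCl pH 7.4, 120 min at 25°C. Bound radioligand measured by filtration, washing and counting. Nonspecific binding defined with 10 μM haloperidol. Run as a contract service.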

The source made the active and inactive calls. The calls are words filed in the database; no cut-off is given here. Where only a bound is given, the exact number is not on record here.

Chain of D(2) dopamine receptor (Homo sapiens) (P14416 whole entry): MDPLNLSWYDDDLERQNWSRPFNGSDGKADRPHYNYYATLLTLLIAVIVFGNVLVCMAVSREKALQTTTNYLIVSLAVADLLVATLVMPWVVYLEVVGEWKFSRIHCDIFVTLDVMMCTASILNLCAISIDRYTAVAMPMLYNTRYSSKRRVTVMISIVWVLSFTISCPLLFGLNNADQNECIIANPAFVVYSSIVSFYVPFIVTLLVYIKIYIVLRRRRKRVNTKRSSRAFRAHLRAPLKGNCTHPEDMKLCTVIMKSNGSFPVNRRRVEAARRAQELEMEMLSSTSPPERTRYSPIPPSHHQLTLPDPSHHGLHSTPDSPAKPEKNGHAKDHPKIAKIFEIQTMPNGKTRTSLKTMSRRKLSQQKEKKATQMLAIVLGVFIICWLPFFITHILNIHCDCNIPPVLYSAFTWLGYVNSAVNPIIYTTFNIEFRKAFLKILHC

In general, CC50 refers to the concentration that lowers cell viability or growth by half. The EC50 is the concentration at which the effect is half-maximal. For the compound `Clc1ccc2c(c1)C(NCCN1CCCCC1)=Nc1ccccc1O2`, the selectivity ratio in series [1] was 5.1. Besides, the CC50 in series [2] was determined as 22.2 µM. For the same compound, the EC50 in the series on Salmonella typhimurium was found to be 4.34 µM.
On to `NCC(=O)Nc1ccc(-n2nc(C(F)(F)F)cc2-c2ccc3c(ccc4ccccc43)c2)cc1` [AR-12], for which the CC50 in series [2] worked out at 7.7 µM.
Consider `Clc1ccc2c(c1)C(NCc1ccccc1)=Nc1ccccc1O2`, for which the selectivity ratio in series [1] stood at 3.1. Further, the half-maximal cytotoxic concentration (CC50) in series [2] was 60.8 µM. Further, in the series with Salmonella typhimurium, the concentration giving a half-maximal response (EC50) is 19.7 µM.
For `Clc1ccc2c(c1)C(NCCc1ccccc1)=Nc1ccccc1O2`, in that order: 2.7, 56.3 µM and 21.2 µM.
As for `Clc1ccc2c(c1)C(NCCN1CCCC1)=Nc1ccccc1O2`, in series [1], the selectivity ratio stood at 5.4. For the same compound, the CC50 in series [2] worked out at 26.6 µM. The concentration giving a half-maximal response (EC50) with Salmonella typhimurium was 4.89 µM.
In the same order, the values of `Oc1ccc(CCNC2=Nc3ccccc3Oc3ccc(Cl)cc32)cc1` are 1.6, 52.1 µM and 33.5 µM.
In the same order, the values of `Clc1ccc2c(c1)C(NCCc1cccnc1)=Nc1ccccc1O2` are 1.9, 74 µM and 38.2 µM.
For `Clc1ccc(CCNC2=Nc3ccccc3Oc3ccc(Cl)cc32)cc1`, in that order: above 1.7, above 90 µM and 53.5 µM.
Regarding `Clc1ccc2c(c1)C(NCCc1ccncc1)=Nc1ccccc1O2`, in series [1], the selectivity ratio came out at 2.8. Also, the CC50 in series [2] came out at 51.1 µM. Further, the EC50 in the series with Salmonella typhimurium came out at 18.5 µM.
In the case of `Clc1ccc2c(c1)C(N1CCNCC1)=Nc1ccccc1O2` [AMOXAPINE], the inhibition result in series [3] is “Active”. Further, the selectivity ratio in series [1] was 14.8. In series [2], the CC50 was found to be 107 µM. The EC50 with Salmonella typhimurium was determined as 7.25 µM.
`O=C(CNC1=Nc2ccccc2Oc2ccc(Cl)cc21)N1CCCC1`: the cytotoxic concentration (CC50) in series [2] is above 90 µM. Also, in the series with Salmonella typhimurium, the EC50 was above 90 µM.
With `O=C(O)c1cn(C2CC2)c2cc(N3CCNCC3)c(F)cc2c1=O` [CIPROFLOXACIN], the EC50 in the series with Salmonella typhimurium was 0.15 µM.
As for `Clc1ccc2c(c1)C(NCCc1ccc(Cl)c(Cl)c1)=Nc1ccccc1O2`, in series [1], the selectivity ratio worked out at 2.7. For the same compound, in series [2], the CC50 came out at 82.7 µM. In addition, the EC50 in the series with Salmonella typhimurium came out at 31.1 µM.
